TDP2 inh – TDP2 (human) inhibition, absorbance primary screen | O95551 | recombinant TDP2, T5PNP hydrolysis, p-nitrophenol absorbance 415 nm | inhibition, % at 12.8 µM | 370,000 tested, 0.34% active;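 active = inhibition above the mean of all tested compounds plus 3 SD, set per campaign, cut at about 25% in these data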;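 also: 0% = DMSO with enzyme and 100% = buffer with substrate but no TDP2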
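Read-out basis: percent inhibition. System: recombinant human TDP2. Buffer or medium: Mg2+-containing Tris-HCl buffer, pH 7.5. Repeats: single replicate. Timing: reaction 2 h, 37 °C. Benchmarks: high control without enzyme, low control DMSO plus TDP2. Probe or stimulus: 5 mM T5PNP. Doses: 12.8 µM only. Measured by: epi absorbance of p-nitrophenol freed from T5PNP by hydrolysis.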
NSD2 inh – blocks human histone methyltransferase NSD2. O96028. 310,000 tested, 0.54% active. inhibition, % at 12.5 µM. AID 743445. NSD2 peptide methylation, AlphaScreen, 120 min; in the data active = inhibition above about 50%
CASP6 VEID inh – inhibitors of human caspase-6. inhibition, % at 12.5 µM. 350,000 tested, 0.53% active. AID 686996. purified caspase-6, Z-VEID-R110 cleavage fluorescence;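 active = mean inhibition across replicates at least about 35%, with every replicate also reaching that limit, limit read from the data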;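 also: 0% = median of neutral control wells and 100% = no fluorescence left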
MBD2 DNA inh – MBD2-methylated oligo binding inhibition; Q9UBB5; TR-FRET, MBD2 binding to methylated oligonucleotide; inhibition, % at 4.4 µM; 370,000 tested, 0.31% active; AID 686964; in the data active = inhibition above about 13%
LEDGF integ inh – blocks HIV-1 LEDGF/p75-dependent DNA integration. TR-FRET IN-LEDGF/p75 DNA integration, Eu/Cy5. 370,000 tested, 0.64% active. AID 743269. inhibition, % at 3.7 µM;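 active = inhibition above the screen-wide mean plus 3 SD, cut at about 13% in these data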;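 also: signal is the Cy5 over europium emission ratio at 671 and 618 nm; 0% = plate median of compound wells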
UHRF1 binding – UHRF1 methyl-DNA binding inhibition; Q96T88; UHRF1 binding to methylated oligo, TR-FRET; inhibition, % at 4.4 µM; 370,000 tested, 0.75% active; in the data active = inhibition above about 21%;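 also: UHRF1 SRA domain binding a hemimethylated CpG hairpin DNA probe; 0% = median of test compound wells and 100% = reference inhibitor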
Target sequence (Q96T88 whole entry, looked up, the tested form may be a part): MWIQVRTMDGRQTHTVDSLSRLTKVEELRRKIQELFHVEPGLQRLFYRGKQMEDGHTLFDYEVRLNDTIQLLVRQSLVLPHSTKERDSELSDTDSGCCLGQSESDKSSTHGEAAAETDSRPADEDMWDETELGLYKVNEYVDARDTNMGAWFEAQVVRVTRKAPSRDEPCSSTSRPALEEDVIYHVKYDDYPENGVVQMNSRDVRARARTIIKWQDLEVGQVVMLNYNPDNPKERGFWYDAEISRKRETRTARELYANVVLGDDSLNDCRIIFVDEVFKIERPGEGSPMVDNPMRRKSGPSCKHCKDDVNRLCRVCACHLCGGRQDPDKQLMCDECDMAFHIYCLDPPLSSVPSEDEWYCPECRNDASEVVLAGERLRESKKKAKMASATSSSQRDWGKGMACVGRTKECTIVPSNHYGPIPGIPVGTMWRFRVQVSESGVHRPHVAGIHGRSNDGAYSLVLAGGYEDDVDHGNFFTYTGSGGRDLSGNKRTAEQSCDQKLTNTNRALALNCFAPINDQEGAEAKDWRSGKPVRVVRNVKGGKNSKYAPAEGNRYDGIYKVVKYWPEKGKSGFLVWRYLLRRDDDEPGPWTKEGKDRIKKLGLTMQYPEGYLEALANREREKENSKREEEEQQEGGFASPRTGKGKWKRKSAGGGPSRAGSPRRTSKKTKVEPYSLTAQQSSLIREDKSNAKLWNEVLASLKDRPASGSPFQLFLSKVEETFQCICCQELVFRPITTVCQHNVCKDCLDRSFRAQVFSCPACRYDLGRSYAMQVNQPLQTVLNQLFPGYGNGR
TDP2 confirm – human TDP2 inhibition, confirmation | 1,100 tested, 22% active | shares compounds with TDP2 inh | recombinant human TDP2, absorbance read-out | inhibition, % at 12.8 µM | AID 743263; in the data active = inhibition above about 25%;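 also: 0% = vehicle with enzyme and 100% = no enzyme buffer only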
IN multimer act – HIV-1 integrase multimerization activation, counter-screen. shares compounds with LEDGF integ inh. AID 1053131. TR-FRET HIV-1 integrase multimerization, biochemical. activation, % at 7.7 µM. 2,000 tested, 17% active; in the data active = activation above about 8.9%
TR-FRET interf – optically interferes with TR-FRET readout in LEDGF counter-screen | TR-FRET optical interference counterscreen, HIV-1 IN multimerization | 2,000 tested, under 10 active | shares compounds with LEDGF integ inh | inhibition, % at 7.7 µM;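 active = inhibition above the mean over all tested compounds plus 3 SD, which no compound reached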;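 also: 0% = integrase with antibodies and DMSO and 100% = antibodies without integrase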
LEDGF integ conf – LEDGF/p75-dependent HIV-1 integration inhibition, confirmation. shares compounds with LEDGF integ inh. TR-FRET LEDGF/p75-dependent HIV-1 integration, biochemical. inhibition, % at 3.7 µM. 2,000 tested, 36% active. AID 1053136; in the data active = inhibition above about 14%
AlphaScreen art – AlphaScreen assay artifact in NSD2 counter-screen; 1,500 tested, 9.4% active; shares compounds with NSD2 inh; AC35, µM (top dose mostly 10 µM), inactives show top-dose activity change, negative = signal loss; AID 1053174; AlphaScreen artifact counterscreen, preloaded methylated H4 peptide; call rule not given here
The depositor's hits bear a star. The list is not random: actives were taken first. Their share in the collection is about 1.9%.

For CN1CCN(C(=O)C[C@@H]2CC[C@@H]3[C@H](COC[C@@H](O)CN3Cc3ccc4c(c3)OCO4)O2)CC1 the results were CASP6 VEID inh -0.8.
Screening O=C(c1ccccc1)c1cccc(C(=O)c2ccccc2)c1 returned NSD2 inh -5.9.
Screening CC(=O)N(C)C[C@@H]1Oc2ncc(C#CC3(O)CCCC3)cc2C(=O)N([C@H](C)CO)C[C@@H]1C returned CASP6 VEID inh -1.9.
O=c1cc(-c2ccc(F)cc2)[nH][nH]1 was read as TDP2 inh 55.0*, NSD2 inh 0.3, MBD2 DNA inh -9.3, LEDGF integ inh 17.2*, UHRF1 binding -1.5, TDP2 confirm 7.7, IN multimer act 2.3, TR-FRET interf -11.7 and LEDGF integ conf 16.8*.
NC(=S)NN=Cc1nccc2c(N)cccc12 was read as TDP2 inh 2.8, CASP6 VEID inh 32.3, MBD2 DNA inh -12.2, LEDGF integ inh 20.0*, UHRF1 binding -7.8, IN multimer act 14.9*, TR-FRET interf -75.3 and LEDGF integ conf 17.1*.
For COc1cccc(NC(=O)CSc2nnc(-c3ccoc3C)n2-c2ccccc2)c1 the results were TDP2 inh -1.4, NSD2 inh -0.5, MBD2 DNA inh -2.7, LEDGF integ inh 29.3*, UHRF1 binding -2.9, IN multimer act 1.6, TR-FRET interf -5.6 and LEDGF integ conf -12.9.
Screening CCOc1ccc(CCNC(=O)C2CC(=O)N(CCc3ccc(OC)c(OC)c3)C2)cc1OCC (configuration not stated) returned TDP2 inh 25.1*, NSD2 inh 0.2, CASP6 VEID inh -3.0, MBD2 DNA inh 0.9, LEDGF integ inh 0.5, UHRF1 binding 0.3 and TDP2 confirm 2.5.
For CN1CCN(S(=O)(=O)c2ccc(NC(=O)c3ccccc3F)cc2)CC1 the results were TDP2 inh 25.2*, NSD2 inh 0.7, CASP6 VEID inh -0.6, MBD2 DNA inh -0.9, LEDGF integ inh -1.6, UHRF1 binding -0.2 and TDP2 confirm 4.0.
Screening COc1cc2[nH]c(Cl)c([N+](=O)[O-])c2cc1OC returned TDP2 inh 39.8*, NSD2 inh 95.5*, CASP6 VEID inh 48.6*, MBD2 DNA inh -1.9, LEDGF integ inh 48.7*, UHRF1 binding 8.6, TDP2 confirm 2.9, IN multimer act 2.5, TR-FRET interf -9.0, LEDGF integ conf 8.9 and AlphaScreen art -3.6%.
CNC(=O)C[C@@H]1CC[C@H]2[C@@H](COC[C@H](O)CN2S(=O)(=O)c2ccc(Oc3ccccc3)cc2)O1 was read as CASP6 VEID inh 0.1.
COc1ccc(CC2=CC(=O)c3ccccc3C2=O)cc1 was read as TDP2 inh 53.0*, NSD2 inh 54.6*, CASP6 VEID inh 4.1, MBD2 DNA inh -4.7, LEDGF integ inh 1.5, UHRF1 binding -4.6, TDP2 confirm 17.5 and AlphaScreen art -4.1%.
`Nn1cnnc1N/N=C/c1ccccc1C(F)(F)F` gave TDP2 inh 51.4*, NSD2 inh -3.0, CASP6 VEID inh 5.9, MBD2 DNA inh -0.8, LEDGF integ inh 47.2*, UHRF1 binding 7.0, TDP2 confirm -1.9, IN multimer act 2.0, TR-FRET interf -6.8 and LEDGF integ conf -5.7.
Screening Oc1ccc(/C=N/Nc2ncnc3c2ncn3Cc2ccccc2)cc1O returned TDP2 inh 1.2, NSD2 inh 72.5*, CASP6 VEID inh 30.0, MBD2 DNA inh 8.2, LEDGF integ inh 17.9*, UHRF1 binding 4.0, IN multimer act 57.2*, TR-FRET interf -205.2 and LEDGF integ conf 66.0*.
Screening C[C@H](CO)N1C[C@H](C)[C@@H](CN(C)C(=O)[C@H](C)c2ccccc2)OCc2ccccc2-c2ccccc2C1=O returned CASP6 VEID inh -1.0.
C[C@H]1CN([C@@H](C)CO)C(=O)c2cc(NC(=O)CCCN(C)C)ccc2O[C@H]1CN(C)Cc1ccccc1 was read as CASP6 VEID inh -0.2.
`C[C@@H]1CN([C@H](C)CO)C(=O)c2cc(NC(=O)Cc3ccccc3)ccc2O[C@@H]1CN(C)Cc1ccc(C(=O)Nc2ccccc2N)cc1` gave CASP6 VEID inh -2.4.
COC(=O)c1ccccc1-c1ccc(C(c2c(C)[nH][nH]c2=O)c2c(C)[nH][nH]c2=O)o1 was read as TDP2 inh 78.4*, NSD2 inh 196.2*, CASP6 VEID inh 41.8*, MBD2 DNA inh -0.1, LEDGF integ inh 11.7, UHRF1 binding 13.5, TDP2 confirm 35.7* and AlphaScreen art 1.1%.
For O=C(Nc1cc(C(F)(F)F)ccc1N1CCOCC1)c1cnccn1 the results were TDP2 inh 0.4, NSD2 inh 0.8, CASP6 VEID inh -0.7, MBD2 DNA inh 0.2, LEDGF integ inh 1.6 and UHRF1 binding -0.2.
C[C@@H]1CCCCO[C@@H](CN(C)Cc2ccc(C(F)(F)F)cc2)[C@H](C)CN([C@@H](C)CO)C(=O)c2cc(NS(=O)(=O)c3ccc(F)cc3)ccc2O1 was read as CASP6 VEID inh 1.5.
`Cc1ccccc1Nc1nc(N)nc(CSc2nnc(-c3ccccc3)n2C)n1` gave TDP2 inh 2.5, NSD2 inh 0.8, MBD2 DNA inh -2.2, LEDGF integ inh -3.8 and UHRF1 binding -1.5.
For C=CCn1c(NS(=O)(=O)c2ccccc2)c(S(=O)(=O)c2ccc(C)cc2)c2nc3ccccc3nc21 the results were TDP2 inh 37.0*, NSD2 inh 114.6*, CASP6 VEID inh 23.4, MBD2 DNA inh -0.5, LEDGF integ inh 5.0, UHRF1 binding 2.8, TDP2 confirm 39.5* and AlphaScreen art -5.6%.
